Results published in article PMC6344890 (Journal of medicinal chemistry, 2018).

Experiments:
[1] = tested on: benzodiazepine (BZP) rat brain site; test: Psychoactive Drug Screening Program binding, benzodiazepine; details: PDSP
PC12 cells [2] = test: Oxygen glucose deprivation; type: cell-based; details: PC12-OGD primary assay, 1, 10, 25 μM
Summary of the method: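 PC12 cells (passage 12–14, undifferentiated) were plated overnight in serum-containing DMEM/F12. They were deprived of glucose and oxygen for 1.5 h (glucose-free HBSS, argon, 37 °C). The medium was then replaced with growth medium containing test compound (1, 10, 25 µM) or DMSO for 24 h. MTT (0.5 mg/mL) was added for 4 h and dissolved in DMSO, with absorbance read at 540 nm. Viability is % change versus vehicle control; mean ± SEM, n = 3, triplicate experiments; ANOVA with Dunnett's test.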

delta opioid receptor = delta opioid receptor (Homo sapiens, UniProt P41143); test: Psychoactive Drug Screening Program binding, delta opioid receptor; details: PDSP
PC12 cells [3] = test: LC-MS/MS study of cell permeability; type: in vitro ADME; details: 25 μM, 24 h, control and OGD-treated PC12 cells
Summary of the method: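 PC12 cells (1×10^6) were given 1.5 h OGD under argon at 37 °C, or kept without OGD on a control plate. They were then exposed to 25 µM test compound or vehicle for 24 h. Medium was collected, and cytosol was taken by lysis in HEPES/NP-40 buffer for 15 min at 0 °C and centrifuged. Samples were diluted in 2% formic acid and spiked with an analogue internal standard. Analysis was positive-ESI UPLC-MS/MS, with MRM peak areas normalised to the internal standard.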

male C57BL/6 mice = test: Step-through passive avoidance; type: in vivo; details: scopolamine 1 mg/kg ip 30 min prior to training alone (negative control); vehicle-treated 270 ± 29 s; mean ± SEM
[4] = Reactivity analysis with N-acetyl cysteine, HPLC-PDA; type: physicochemical; details: 250 μM compound, N-acetyl cysteine 5 mM, PBS 50 mM pH 7.4, 37 °C, 2 and 12 h
Summary of the method: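 Test compound (250 µM) or N-ethylmaleimide (250 µM) was incubated with or without N-acetylcysteine (5 mM) in 50 mM PBS, pH 7.4, at 37 °C. Aliquots were taken at 2 and 12 h and analysed by HPLC-PDA. Peak areas at each analyte's UV λmax gave the relative abundance of remaining starting material.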

PC12 cells [5] = test: NO production as NO2− in the primary assay; type: cell-based
hERG = hERG (Homo sapiens, UniProt Q12809); test: Psychoactive Drug Screening Program hERG binding; details: PDSP
CREB phosphorylation = test: pCREB:tCREB ratio in forebrain by ELISA; type: in vivo, mice; details: 5a alone 20 mg/kg ip or po, 1, 2 or 12 h
[6] = type: in vivo; details: 20 mg/kg ip or po, mice
[7] = tested on: GABAA, serotonin receptors, dopamine receptors, and muscarinic and nicotinic acetylcholine receptors; test: Psychoactive Drug Screening Program radioligand binding panel; details: PDSP, Supplementary Table 2
sGC signaling = test: PC12-OGD assay with co-incubation of the sGC inhibitor ODQ, MTT readout; type: cell-based; details: ODQ 10 μM
Summary of the method: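 This was the PC12 OGD protocol (90 min glucose-free HBSS under argon at 37 °C, then 24 h in growth medium with test compound), with ODQ (10 µM) co-incubated. Viability was read by MTT (0.5 mg/mL, 4 h, DMSO-solubilised, 540 nm) relative to vehicle control. Mean ± SEM, n = 3, duplicate experiments; one-way ANOVA with Dunnett's test.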

PC12 cells [8] = test: OGD neuroprotection concentration response, PrestoBlue; type: cell-based; details: 50 μM, OGD-exposed PC12 cells
Summary of the method: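 Undifferentiated PC12 cells (passage 12–14) were plated overnight in DMEM/F12 with 5% FBS and 5% HS. They were given 1.5 h OGD in glucose-free HBSS under argon at 37 °C. Fresh growth medium with test compound (0.1, 1, 5, 10, 25, 50 µM) or DMSO followed, for 24 h at 37 °C. PrestoBlue (10%) was added for 30 min, and fluorescence was read at 560/590 nm. Results are % change versus vehicle control; non-OGD plates were included.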

Sequence of hERG (Q12809 whole entry): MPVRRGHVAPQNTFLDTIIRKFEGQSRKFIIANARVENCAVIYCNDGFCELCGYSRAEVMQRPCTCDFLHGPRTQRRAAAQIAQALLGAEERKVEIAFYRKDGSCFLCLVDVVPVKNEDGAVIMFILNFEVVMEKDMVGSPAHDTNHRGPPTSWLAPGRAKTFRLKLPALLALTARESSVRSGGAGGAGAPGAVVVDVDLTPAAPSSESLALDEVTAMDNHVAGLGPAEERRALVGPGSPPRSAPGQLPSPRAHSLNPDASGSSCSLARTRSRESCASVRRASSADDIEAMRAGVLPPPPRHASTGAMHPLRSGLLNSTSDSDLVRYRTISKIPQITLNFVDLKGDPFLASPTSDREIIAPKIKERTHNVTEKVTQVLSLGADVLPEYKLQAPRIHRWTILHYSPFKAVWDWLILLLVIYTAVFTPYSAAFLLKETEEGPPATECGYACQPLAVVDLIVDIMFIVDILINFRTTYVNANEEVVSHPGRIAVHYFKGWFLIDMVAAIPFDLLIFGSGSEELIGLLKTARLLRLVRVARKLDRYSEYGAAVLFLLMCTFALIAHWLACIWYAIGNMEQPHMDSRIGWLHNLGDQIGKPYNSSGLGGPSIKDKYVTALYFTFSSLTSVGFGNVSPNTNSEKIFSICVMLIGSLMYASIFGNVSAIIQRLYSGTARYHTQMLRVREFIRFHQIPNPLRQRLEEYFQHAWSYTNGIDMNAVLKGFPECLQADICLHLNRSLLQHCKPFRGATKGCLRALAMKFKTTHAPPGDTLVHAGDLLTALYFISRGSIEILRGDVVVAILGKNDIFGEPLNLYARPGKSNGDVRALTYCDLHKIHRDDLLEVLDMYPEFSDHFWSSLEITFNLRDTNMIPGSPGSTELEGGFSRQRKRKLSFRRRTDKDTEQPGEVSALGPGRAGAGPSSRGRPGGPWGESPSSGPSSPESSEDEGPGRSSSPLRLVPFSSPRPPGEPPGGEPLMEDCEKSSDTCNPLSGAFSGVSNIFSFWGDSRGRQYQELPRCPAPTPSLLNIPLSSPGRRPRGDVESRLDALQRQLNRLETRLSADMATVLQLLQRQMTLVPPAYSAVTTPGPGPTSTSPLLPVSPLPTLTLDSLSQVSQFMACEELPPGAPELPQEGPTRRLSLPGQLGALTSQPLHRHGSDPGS
Sequence of delta opioid receptor (P41143 whole entry): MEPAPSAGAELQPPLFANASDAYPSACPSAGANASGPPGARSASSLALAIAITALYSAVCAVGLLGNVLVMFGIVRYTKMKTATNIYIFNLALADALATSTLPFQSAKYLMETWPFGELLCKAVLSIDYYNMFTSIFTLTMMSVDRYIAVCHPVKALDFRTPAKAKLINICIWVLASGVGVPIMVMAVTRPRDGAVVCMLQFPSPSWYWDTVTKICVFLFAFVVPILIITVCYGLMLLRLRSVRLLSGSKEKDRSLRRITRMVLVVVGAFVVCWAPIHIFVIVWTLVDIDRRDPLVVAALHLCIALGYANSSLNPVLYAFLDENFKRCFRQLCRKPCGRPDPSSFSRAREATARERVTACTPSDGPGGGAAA

Compound: [2H]C1([2H])CC(C)CC([2H])([2H])N1Cc1no[n+]([O-])c1-c1ccc(F)cc1 [Furoxan 7a, 3-(4-Fluorophenyl)-4-((4-methylpiperidin-1-yl-2,2,6,6-d4)methyl)-1,2,5-oxadiazole 2-Oxide]
- inhibition of binding at the benzodiazepine (BZP) rat brain site [1]: significantly inhibited binding
- neuroprotection (in words) (PC12 cells [2]): no neuroprotective effects
- inhibition of binding at the delta opioid receptor (delta opioid receptor): significantly inhibited binding
- distribution between media (supernatant) and cytosol (PC12 cells [3]): found in greatest amounts in the cytosol

Compound: CN1[C@@H]2C[C@@H](OC(=O)[C@H](CO)c3ccccc3)C[C@H]1[C@@H]1O[C@@H]12 [Scopolamine]
- latency to enter the dark compartment 24 h after training (male C57BL/6 mice): 63.5 ± 30 s

Compound: CCN1C(=O)C=CC1=O [NEM, N-ethylmaleimide, reference compound]
- reactivity with excess thiol [4]: complete reaction

Compound: CC1CCN(Cc2no[n+]([O-])c2-c2ccc(Br)cc2)CC1 [Furoxan 5c, 3-(4-Bromophenyl)-4-((4-methylpiperdin-1-yl)methyl)-1,2,5-oxadiazole 2-Oxide]
- neuroprotection (in words) (PC12 cells [2]): noticeable neuroprotective activity

Compound: CC1CCN(Cc2no[n+]([O-])c2-c2ccc(OC(F)F)cc2)CC1 [Furoxan 5d, 3-(4-(Difluoromethoxy)phenyl)-4-((4-methylpiperidin-1-yl)-methyl)-1,2,5-oxadiazole 2-Oxide]
- neuroprotection (in words) (PC12 cells [2]): noticeable neuroprotective activity

Compound: CC1CCN(Cc2no[n+]([O-])c2-c2ccc(F)cc2)CC1 [Furoxan 5a, 3-(4-Fluorophenyl)-4-((4-methylpiperidin-1-yl)methyl)-1,2,5-oxadiaozle 2-Oxide]
- neuroprotection (in words) (PC12 cells [2]): noticeable neuroprotective activity
- NO production in the form of NO2− (PC12 cells [5]): negligible NO production
- hERG binding (hERG): No hERG binding was observed
- distribution between media (supernatant) and cytosol (PC12 cells [3]): found in greatest amounts in the cytosol
- effect on pCREB (pCREB:tCREB ratio), forebrain (CREB phosphorylation): no effect on pCREB was observed
- presence in forebrain and plasma after 12 h [6]: detectable levels after 12 h
- interference with radioligand binding, receptor panel [7]: does not interfere with binding of any radioligands for all receptors screened
- neuroprotective effects on co-incubation with ODQ (sGC signaling): completely blocked
- toxicity at the highest concentration tested (PC12 cells [8]): no toxicity was observed
- reactivity with excess thiol [4]: negligible reactivity
